In ChEMBL document CHEMBL4513216, “Probing the Open Global Health Chemical Diversity Library for Multistage-Active Starting Points for Next-Generation Antimalarials” (ACS Infect Dis, 2020) one finds cytotoxicity data, which are given here for 71 compounds.

Each structure is given as a SMILES string.

This series in a line: Toxicity liver stage against HepG2, at 10uM. Type of series: cell-based. Set-up: test concentration 10 uM, cell line HepG2-A16-CD81EGFP. Conditions: human, HepG2-A16-CD81EGFP cells; read-out: INHIBITION
In outline: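 Uninfected HepG2-A16-CD81EGFP cells, 3 × 10^3 per well, 1536-well, plated on prespotted compound at 10 μM final, parasite-free screening media added to match infected plates; puromycin 10 μM positive, DMSO 0.5% negative; run in parallel with 48 h PbLuc assay at 37 °C, 5% CO2; viability by CellTiter-Glo luminescence, normalized to controls.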
As to `CC[C@@H](C)[C@H](NC(=O)Cn1ccc2c(Cl)cccc21)C(=O)O`, the cytotoxicity at 10 µM turned out to be 2.88%.

As for `CCNC(=O)N1CCN(c2nc3ccccc3n2C)CC1`, the cytotoxicity at 10 µM is 0.739%.

With `CC(C)CN1C[C@H]2CCN(C(=O)c3ccccn3)CC[C@H]2S1(=O)=O`, the cytotoxicity at 10 µM worked out at 0.582%.

Take `CC(=O)N1CCC2(C1)C(=O)N(CC1CC1)c1ccccc12` (stereo unspecified): the cytotoxicity at 10 µM amounted to 2.26%.

For the compound `O=C(Cc1ccsc1)NCC1Cn2nnc(-c3ccoc3)c2CO1` (stereo unspecified), the cytotoxicity at 10 µM is 17.6%.

In the case of `CS(=O)(=O)N1CCN(CC2CC2)c2ncccc2C1`, the cytotoxicity at 10 µM is -152%.

As for `O=C(c1ccno1)N1CCC2(CC1)C(=O)Nc1ccccc12`, the cytotoxicity at 10 µM was -134%.

In the case of `CCOc1ccc(C2SCC(=O)Nc3c2c(=O)[nH]n3C(CC)CC)cc1` (stereo unspecified), the cytotoxicity at 10 µM is 6.5%.

For the compound `CCCNC(=O)c1sc(Nc2ccc(Cl)cn2)nc1C`, the cytotoxicity at 10 µM was -15.2%.

As to `COC[C@@]12CCO[C@@H]1CCN(C(=O)COc1ccccc1OC)C2`, the cytotoxicity at 10 µM is -8.89%.

Consider `CS(=O)(=O)NC[C@]12COC[C@H]1CN(C(=O)c1ccoc1)C2`, for which the cytotoxicity at 10 µM worked out at 4.34%.

As for `NCc1n[nH]c(-c2ccc(F)cc2)n1`, the cytotoxicity at 10 µM came to 0.186%.

Consider `Cc1nnc(C2CCN(c3ccc(F)cc3)CC2)o1`, for which the cytotoxicity at 10 µM was determined as 0.207%.

Consider `CN(C)C(=O)c1cccc(C2CCN(c3ncccn3)CC2)n1`, for which the cytotoxicity at 10 µM is 1.24%.

For the compound `CS(=O)(=O)N[C@@H]1CN(C(=O)c2cc3ccccc3s2)C[C@H]1O`, the cytotoxicity at 10 µM is -0.378%.

With `CC(=O)N(C)Cc1ccccc1NC(=O)c1ccccc1C`, the cytotoxicity at 10 µM was 1.18%.

Turning to `O=S1(=O)CCCN(Cc2ccccc2OCC(F)(F)F)CC1`, the cytotoxicity at 10 µM is 9.11%.

In the case of `CC(=O)N1CCN(c2ccccc2CNc2ccc3[nH]ncc3c2)CC1`, the cytotoxicity at 10 µM amounted to 9.17%.

As to `CCN(CC)S(=O)(=O)NCC(O)c1c(Cl)cccc1Cl` (stereo unspecified), the cytotoxicity at 10 µM worked out at 8.66%.

Take `NC(=O)C(NC(=O)CCc1ccc(Cl)s1)c1ccccc1` (stereo unspecified): the cytotoxicity at 10 µM was 1.28%.

As to `Cc1noc(C(C)N2CCN(CCn3ccccc3=O)CC2)n1` (stereo unspecified), the cytotoxicity at 10 µM was 5.31%.

Turning to `Cc1oc(CNC(=O)Cc2ccccc2Cl)cc1C(=O)O`, the cytotoxicity at 10 µM came to 0.723%.

As to `CC(C)c1nc(C2CCCN(C(=O)CN3CCN(C)CC3)C2)no1` (stereo unspecified), the cytotoxicity at 10 µM turned out to be 3.8%.

With `CCN(CCC(=O)NC1CC1)Cc1ccc(Cl)s1`, the cytotoxicity at 10 µM is 3.88%.

Turning to `Cn1c(C(=O)N2CCC(C3OCCO3)CC2)c(Cl)c2ccccc21`, the cytotoxicity at 10 µM stood at 13.7%.

For `O=S(=O)(CCN1CCOC(Cn2cccn2)C1)c1ccccc1` (stereo unspecified), the cytotoxicity at 10 µM was -0.165%.

`Cc1cc(C(=O)N2CCC(Nc3cccnc3)CC2)c(C)s1`: the cytotoxicity at 10 µM was -141%.

Consider `O=C(c1cnns1)N1CCN(c2ccc(F)cc2Cl)CC1`, for which the cytotoxicity at 10 µM is -145%.

On to `CC(C)CCN1C(=O)CC(N(C)Cc2nc3ccccc3c(=O)[nH]2)C1=O` (stereo unspecified), for which the cytotoxicity at 10 µM was -3.85%.

Take `Cc1nc2sccn2c1CNc1ccc(C(=O)O)cc1`: the cytotoxicity at 10 µM came out at 11.7%.

In the case of `CC(C)(C)SCC(=O)NC(C)(C(N)=O)c1cccc(Cl)c1` (stereo unspecified), the cytotoxicity at 10 µM came to 1.61%.

Take `Cc1ccc(C(=O)N2CCSCC2)cc1NC(=O)NCCO`: the cytotoxicity at 10 µM was -9.64%.

As for `CCc1csc(C2CCCN(C(=O)c3cnn(CC)c3)C2)n1` (stereo unspecified), the cytotoxicity at 10 µM is 4.73%.

Turning to `Cc1nn(C)c(C)c1CCC(=O)N1CCCC1Cn1cccn1` (stereo unspecified), the cytotoxicity at 10 µM turned out to be 1.78%.

Turning to `Cc1cc(C)c2ncn(CCOCCO)c(=O)c2c1`, the cytotoxicity at 10 µM was found to be 8.17%.

`O=C(O)c1cc(-c2ccncc2)cc(S(=O)(=O)NCc2ccccn2)c1`: the cytotoxicity at 10 µM is -51.9%.

In the case of `CCSCC(C)NCc1cn2ccccc2n1` (stereo unspecified), the cytotoxicity at 10 µM was -7.38%.

Regarding `Cc1ccc(NC2CCCN(Cc3ccc(Cl)cc3)C2)nn1` (stereo unspecified), the cytotoxicity at 10 µM is -5.98%.

With `COc1cccc2c1OCC(CNC(=O)CCn1cnnn1)C2` (stereo unspecified), the cytotoxicity at 10 µM is -144%.

Regarding `CC(C)c1nc(CN(C)C(=O)c2ccc3c(c2)OCC(=O)N3)cs1`, the cytotoxicity at 10 µM is -4.15%.

`Cc1ccc(N2CCN(C(=O)C(O)c3cccc(Cl)c3)CC2=O)cc1` (stereo unspecified): the cytotoxicity at 10 µM was -5.01%.

In the case of `N#Cc1ccccc1C(=O)N1C[C@@H](CN2CCCCCC2)[C@@H](CO)C1`, the cytotoxicity at 10 µM stood at 1.1%.

`CCCc1nc(N[C@H]2COC[C@@H]2N2CCCCC2)c2cnn(C)c2n1`: the cytotoxicity at 10 µM worked out at 0.727%.

Turning to `CN(Cc1n[nH]c(=O)n1Cc1cccs1)S(C)(=O)=O`, the cytotoxicity at 10 µM was -4.2%.

For the compound `O=C(O)[C@@H]1CN(C(=O)c2ccc(O)cc2)C[C@H]1c1cccc(F)c1`, the cytotoxicity at 10 µM was -126%.

As to `Cc1nnc(NC(=O)NCc2ccoc2)s1`, the cytotoxicity at 10 µM was -1.36%.

In the case of `Cc1csc(N2CCN(CC(=O)NCc3ccccn3)CC2C)n1` (stereo unspecified), the cytotoxicity at 10 µM was -4.04%.

Turning to `Cc1nc(CN2CCCC(NCc3cnc(C(C)(C)C)s3)C2)no1` (stereo unspecified), the cytotoxicity at 10 µM stood at 0.38%.

As for `CCc1nc(CN2CCCN(C(=O)CCOC(C)C)CC2)cs1`, the cytotoxicity at 10 µM was -17.3%.

In the case of `COc1cc(C)c(C(C)NC(=O)NCCCn2cncn2)cc1OC` (stereo unspecified), the cytotoxicity at 10 µM is -16.2%.

As for `Cc1noc(C(C)N2CCN(Cc3nnc(C4CC4)o3)CC2)n1` (stereo unspecified), the cytotoxicity at 10 µM was -11.8%.

Turning to `CCOc1ncccc1CNC(=O)Nc1cc(C)nn1C`, the cytotoxicity at 10 µM came out at 1.25%.

For the compound `O=C(NCC(F)(F)F)C1CSCN1S(=O)(=O)c1ccc(F)cc1Cl` (stereo unspecified), the cytotoxicity at 10 µM is -12.8%.

For `c1cnnc(N2CCCC2CNc2ncnc3sccc23)c1` (stereo unspecified), the cytotoxicity at 10 µM was -12.9%.

Turning to `O=C(c1ccc2c(c1)CCC2)N1CCC(c2n[nH]c(C3CC3)n2)CC1`, the cytotoxicity at 10 µM was -8.06%.

Turning to `CN(Cc1cnn(-c2ccccc2)n1)C1CCCN(c2cccnn2)C1` (stereo unspecified), the cytotoxicity at 10 µM is -9.83%.

On to `CCOc1ncccc1C(=O)N1CCCC1c1c(C)nn(C)c1Cl` (stereo unspecified), for which the cytotoxicity at 10 µM turned out to be 0.534%.

Consider `Cc1ccc(CNCC2CCCN2c2cccnn2)s1` (stereo unspecified), for which the cytotoxicity at 10 µM was -4.38%.

As for `Cc1cnn(CC2CCCCN2C(=O)c2nccnc2N)c1` (stereo unspecified), the cytotoxicity at 10 µM is -3.03%.

`CCc1nc(C2CCCN(C(=O)c3cccc(Cl)c3)C2)no1` (stereo unspecified): the cytotoxicity at 10 µM was -7.55%.

As for `CCn1c(C)nnc1CN(C)C1CCN(CCOc2ccccc2)C1` (stereo unspecified), the cytotoxicity at 10 µM was determined as 0.796%.

For `CCn1cc(CN2CCCN(C(=O)c3ccoc3C)CC2)cn1`, the cytotoxicity at 10 µM is -6.67%.

With `O=S(=O)(CCN1CCOC(Cn2cccn2)C1)C(F)(F)F` (stereo unspecified), the cytotoxicity at 10 µM is 3.78%.

In the case of `Cc1ccoc1C(=O)N1CCOCC2(CCN(c3ncccn3)C2)C1` (stereo unspecified), the cytotoxicity at 10 µM is -7.23%.

Take `O=C(NC1CC1)N1CC[C@H]2[C@H]1CCN2c1nncs1`: the cytotoxicity at 10 µM is -4.94%.

`O=C1CO[C@@H]2CN(CC3CCOCC3)C[C@H]2N1Cc1ccncc1`: the cytotoxicity at 10 µM is -139%.

On to `CO[C@@H]1CCN(C(=O)c2ccsc2)[C@@H]2CN(CC3CC3)C[C@@H]21`, for which the cytotoxicity at 10 µM is -3.1%.

As for `Cn1cccc1CN1CCC2(CC1)CN(c1ccccc1)C(=O)CO2`, the cytotoxicity at 10 µM was -130%.

Take `Cc1nnc(N2C[C@H](C(=O)NCC3CC3)[C@@H]3CCO[C@@H]3C2)s1`: the cytotoxicity at 10 µM is 17.1%.

Take `c1cncc(CN2CCCn3nnc(CN4CCCC4)c3C2)c1`: the cytotoxicity at 10 µM stood at 4.78%.

For `CCc1nccn1CC(=O)N1C[C@@H]2CC[C@H]1CN(C(=O)N(C)C)C2`, the cytotoxicity at 10 µM was -4.67%.
